Assay results from ChEMBL document CHEMBL1914423, “New imidazo[2,1-b]thiazole derivatives: synthesis, in vitro anticancer evaluation, and in silico studies” (Eur J Med Chem, 2011).
pIC50: −log10 of the molar value.

Key:
HOP-92 = experiment: Anticancer activity against human HOP92 cells after 48 hrs by SRB assay; assay type: functional; details: HOP-92, 48 h
Procedure, shortened: (§1)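 NCI five-dose screen. Cells in RPMI 1640 with 5% FBS and 2 mM L-glutamine, seeded at 5000–40,000 cells/well according to doubling time, then pre-incubated 24 h at 37 °C in 5% CO2. Drugs dissolved in DMSO, five concentrations by 10-fold or 1/2-log dilution. Cells fixed with TCA, SRB-stained, A515 read. IC50 solved from [(Ti−Tz)/(C−Tz)]×100 = 50.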

T47D = experiment: Anticancer activity against human T47D cells after 48 hrs by SRB assay; assay type: functional
Procedure, shortened: (§2)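 NCI-60 five-dose mode: cells in RPMI 1640 with 5% FBS and 2 mM glutamine, plated at 5000–40,000 cells/well, and preincubated 24 h, with time-zero plates TCA-fixed. Drug given at five concentrations (10-fold or ½-log serial dilutions). Cold TCA fixation 60 min at 4 °C, SRB stain, Tris solubilization, A515. IC50 taken where [(Ti−Tz)/(C−Tz)]×100 = 50.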

COLO 205 = experiment: Anticancer activity against human COLO205 cells after 48 hrs by SRB assay; assay type: functional; details: COLO 205, 48 h; procedure, shortened: as §1
Malme-3M [1] = experiment: Anticancer activity against human MALME-3M cells after 48 hrs by SRB assay; assay type: functional; procedure, shortened: as §1
LOX IMVI [2] = experiment: Anticancer activity against human LOXIMVI cells after 48 hrs by SRB assay; assay type: functional; procedure, shortened: as §1
SF-295 = experiment: Anticancer activity against human SF295 cells after 48 hrs by SRB assay; assay type: functional; details: SF-295, 48 h
LOX IMVI [3] = experiment: Antiproliferative activity against human LOXIMVI cells after 48 hrs by MTT assay; assay type: functional, cell-based
DU-145 = experiment: Anticancer activity against human DU145 cells after 48 hrs by SRB assay; assay type: functional; details: DU-145, 48 h; procedure, shortened: as §1
CCRF-CEM = experiment: Anticancer activity against human CCRF-CEM cells after 48 hrs by SRB assay; assay type: functional; procedure, shortened: as §1
HT-29 = experiment: Anticancer activity against human HT-29 cells after 48 hrs by SRB assay; assay type: functional; details: HT-29, 48 h; procedure, shortened: as §1
SR = experiment: Anticancer activity against human SR cells after 48 hrs by SRB assay; assay type: functional; procedure, shortened: as §2
Malme-3M [4] = experiment: Antiproliferative activity against human MALME-3M cells after 48 hrs by MTT assay; assay type: functional, cell-based
KM12 = experiment: Anticancer activity against human KM12 cells after 48 hrs by SRB assay; assay type: functional; details: KM12, 48 h; procedure, shortened: as §1
SW-620 = experiment: Anticancer activity against human SW620 cells after 48 hrs by SRB assay; assay type: functional; details: SW-620, 48 h; procedure, shortened: as §2
HL-60(TB) = experiment: Anticancer activity against human HL-60(TB) cells after 48 hrs by SRB assay; assay type: functional; details: HL-60, 48 h
Procedure, shortened: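 NCI-60 five-dose screen. Cells grown in RPMI 1640 with 5% FBS and 2 mM L-glutamine, seeded at 5000–40,000 cells/well, and held 24 h at 37 °C and 5% CO₂ before drug. DMSO stocks were diluted into five concentrations (10-fold or ½-log steps). Settled suspension cells were fixed with cold TCA, SRB-stained, and read at 515 nm. […] was taken where [(Ti−Tz)/(C−Tz)]×100 = 50.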

U-251 = experiment: Anticancer activity against human U251 cells after 48 hrs by SRB assay; assay type: functional; details: U-251, 48 h; procedure, shortened: as §2
SK-MEL-28 = experiment: Antiproliferative activity against human SK-MEL-28 cells after 48 hrs by MTT assay; assay type: functional, cell-based; details: SK-MEL-28, 48 h
HCC 2998 = experiment: Anticancer activity against human HCC2998 cells after 48 hrs by SRB assay; assay type: functional; details: HCC 2998, 48 h; procedure, shortened: as §1
OVCAR-3 = experiment: Anticancer activity against human OVCAR3 cells after 48 hrs by SRB assay; assay type: functional; details: OVCAR-3, 48 h
A498 = experiment: Anticancer activity against human A498 cells after 48 hrs by SRB assay; assay type: functional; details: A498, 48 h; procedure, shortened: as §1
IGROV-1 = experiment: Anticancer activity against human IGROV1 cells after 48 hrs by SRB assay; assay type: functional; details: IGROV-1, 48 h; procedure, shortened: as §1
NCI-H322M = experiment: Anticancer activity against human NCI-H322M cells after 48 hrs by SRB assay; assay type: functional
HCT-15 = experiment: Anticancer activity against human HCT15 cells after 48 hrs by SRB assay; assay type: functional; details: HCT-15, 48 h; procedure, shortened: as §1
CAKI-1 = experiment: Anticancer activity against human Caki1 cells after 48 hrs by SRB assay; assay type: functional; details: CAKI-1, 48 h; procedure, shortened: as §1
EKVX = experiment: Anticancer activity against human EKVX cells after 48 hrs by SRB assay; assay type: functional; procedure, shortened: as §1
K562 = experiment: Anticancer activity against human K562 cells after 48 hrs by SRB assay; assay type: functional; details: K562, 48 h; procedure, shortened: as §1
SF-268 = experiment: Anticancer activity against human SF268 cells after 48 hrs by SRB assay; assay type: functional; details: SF-268, 48 h
[5] = read-out: LC50 (the source's name)

For `O=C(NCCNc1nccc(-c2c(-c3cccc(O)c3)nc3sccn23)n1)c1ccccc1O`, the GI50 (HOP-92) was 9.74 µM, the TGI (HOP-92) was 34.7 µM and the CC50 (HOP-92; [5]) was greater than 100 µM. The GI50 (T47D) was 2.95 µM, the TGI (T47D) was 20 µM and the CC50 (T47D; [5]) was greater than 100 µM. The GI50 (COLO 205) was 5.58 µM, the TGI (COLO 205) was 20.9 µM and the CC50 (COLO 205; [5]) was 66.1 µM. The GI50 (Malme-3M [1]) was 0.433 µM, the TGI (Malme-3M [1]) was 11.8 µM and the CC50 (Malme-3M [1]; [5]) was 45.1 µM. It also gave a GI50 (LOX IMVI [2]) of 0.335 µM, a TGI (LOX IMVI [2]) of 16.4 µM and a CC50 (LOX IMVI [2]; [5]) of 75.1 µM. It also gave a GI50 (SF-295) of 7.69 µM, a TGI (SF-295) of 27.2 µM and a CC50 (SF-295; [5]) of 83.9 µM. It also gave a pIC50 (LOX IMVI [3]) of 5.58, a GI50 (DU-145) of 5.22 µM and a TGI (DU-145) of 43.3 µM. It also gave a CC50 (DU-145; [5]) greater than 100 µM, a GI50 (CCRF-CEM) of 3.43 µM and a TGI (CCRF-CEM) greater than 100 µM. For the same molecule, the CC50 (CCRF-CEM; [5]) was greater than 100 µM, the GI50 (HT-29) was 4.22 µM and the TGI (HT-29) was 15.3 µM. For the same molecule, the CC50 (HT-29; [5]) was 40.8 µM, the GI50 (SR) was 5.94 µM and the TGI (SR) was greater than 100 µM. For the same molecule, the CC50 (SR; [5]) was greater than 100 µM, the pIC50 (Malme-3M [4]) was 6.82 and the GI50 (KM12) was 6.38 µM. It also gave a TGI (KM12) of 27.3 µM, a CC50 (KM12; [5]) greater than 100 µM and a GI50 (SW-620) of 5.43 µM. It also gave a TGI (SW-620) of 49.5 µM, a CC50 (SW-620; [5]) greater than 100 µM and a GI50 (HL-60(TB)) of 4.95 µM. It also gave an LC50 (HL-60(TB)) greater than 100 µM, a TGI (HL-60(TB)) greater than 100 µM and a GI50 (U-251) of 0.152 µM. It also gave a TGI (U-251) of 18.7 µM, a CC50 (U-251; [5]) of 64.6 µM and a pIC50 (SK-MEL-28) of 6.17. The GI50 (HCC 2998) was 3.55 µM, the TGI (HCC 2998) was 16.5 µM and the CC50 (HCC 2998; [5]) was greater than 100 µM. It also gave a GI50 (OVCAR-3) of 3.35 µM, a TGI (OVCAR-3) of 30.3 µM and a CC50 (OVCAR-3; [5]) greater than 100 µM. For the same molecule, the GI50 (A498) was 14.5 µM, the TGI (A498) was 33.7 µM and the CC50 (A498; [5]) was 78.1 µM. It also gave a GI50 (IGROV-1) of 17.4 µM, a TGI (IGROV-1) of 92.9 µM and a CC50 (IGROV-1; [5]) greater than 100 µM. It also gave a GI50 (NCI-H322M) of 4.6 µM, a TGI (NCI-H322M) of 18.5 µM and a CC50 (NCI-H322M; [5]) of 66.6 µM. It also gave a GI50 (HCT-15) of 3.83 µM, a TGI (HCT-15) of 24.5 µM and a CC50 (HCT-15; [5]) greater than 100 µM. The GI50 (CAKI-1) was 3.71 µM, the TGI (CAKI-1) was 55.6 µM and the CC50 (CAKI-1; [5]) was greater than 100 µM. The GI50 (EKVX) was 7.81 µM, the LC50 (EKVX) was greater than 100 µM and the TGI (EKVX) was 39.1 µM. It also gave a GI50 (K562) of 6.06 µM, a TGI (K562) greater than 100 µM and a CC50 (K562; [5]) greater than 100 µM. It also gave a GI50 (SF-268) of 3.59 µM, a TGI (SF-268) of 24.9 µM and a CC50 (SF-268; [5]) greater than 100 µM.
